Source: ChEMBL document CHEMBL3286162, “Synthesis and anticancer activity of novel quinoline-docetaxel analogues” (Bioorg Med Chem Lett, 2014)

Legend:
MCF7 [1] = assay: Antiproliferative against human MCF7 cells after 72 hrs by MTT assay; format: functional, cell-based; conditions: MCF7, 72 h
Summary of the method: (§1)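 MTT cytotoxicity assay with 72 h continuous exposure of cells to test compounds, run alongside docetaxel as positive control. The panel comprised four parental human cancer lines (HeLa, A549, A2780, MCF-7) and two drug-resistant sublines (A2780-MDR, MCF-7-MDR).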

A2780 [2] = assay: Antiproliferative against multidrug-resistant human A2780 cells after 72 hrs by MTT assay; format: functional, cell-based; conditions: A2780, 72 h; summary of the method: as §1
MCF7 [3] = assay: Antiproliferative against multidrug-resistant human MCF7 cells after 72 hrs by MTT assay; format: functional, cell-based; conditions: MCF7, 72 h; summary of the method: as §1
A2780 [4] = assay: Antiproliferative against human A2780 cells after 72 hrs by MTT assay; format: functional, cell-based; conditions: A2780, 72 h; summary of the method: as §1
HeLa [5] = assay: Antiproliferative against human HeLa cells after 72 hrs by MTT assay; format: functional, cell-based; summary of the method: as §1
A549 [6] = assay: Antiproliferative against human A549 cells after 72 hrs by MTT assay; format: functional, cell-based; conditions: A549, 72 h; summary of the method: as §1
MCF7 [7] = assay: Ratio of docetaxel IC50 to compound IC50 for human MCF7 cells after 72 hrs by MTT assay; format: functional
MCF7 [8] = assay: Ratio of docetaxel IC50 to compound IC50 for multidrug-resistant human MCF7 cells after 72 hrs by MTT assay; format: functional
A549 [9] = assay: Ratio of docetaxel IC50 to compound IC50 for human A549 cells after 72 hrs by MTT assay; format: functional
A2780 [10] = assay: Ratio of docetaxel IC50 to compound IC50 for human A2780 cells after 72 hrs by MTT assay; format: functional
HeLa [11] = assay: Ratio of docetaxel IC50 to compound IC50 for human HeLa cells after 72 hrs by MTT assay; format: functional

| IC50 (MCF7 [1]) [nM] | IC50 (A2780 [2]) [nM] | IC50 (MCF7 [3]) [nM] | IC50 (A2780 [4]) [nM] | IC50 (HeLa [5]) [nM] | IC50 (A549 [6]) [nM] | SMILES | Ratio IC50 (MCF7 [7]) | Ratio IC50 (MCF7 [8]) | Ratio IC50 (A549 [9]) | Ratio IC50 (A2780 [10]) | Ratio IC50 (HeLa [11]) |
| --- | --- | --- | --- | --- | --- | --- | --- | --- | --- | --- | --- |
| 26.4 | 33.2 | 9.3 | 35 | 30.7 | 38.2 | CC(=O)O[C@@]12CO[C@@H]1C[C@H](O)[C@@]1(C)C(=O)[C@H](O)C3=C(C)[C@@H](OC(=O)[C@H](OC(=O)c4ccc5ccccc5n4)[C@@H](NC(=O)OC(C)(C)C)c4ccccc4)C[C@@](O)([C@@H](OC(=O)c4ccccc4)[C@H]21)C3(C)C |  |  |  |  |  |
| 17.8 | 34.9 | 36.3 | 44.8 | 41 | 41.2 | CC(=O)O[C@@]12CO[C@@H]1C[C@H](O)[C@@]1(C)C(=O)[C@H](O)C3=C(C)[C@@H](OC(=O)[C@H](OC(=O)c4cnc5ccccc5c4)[C@@H](NC(=O)OC(C)(C)C)c4ccccc4)C[C@@](O)([C@@H](OC(=O)c4ccccc4)[C@H]21)C3(C)C | 2 |  |  |  |  |
| 30.7 | 30.2 | 8.8 | 23.1 | 34.6 | 38.8 | CC(=O)O[C@@]12CO[C@@H]1C[C@H](O)[C@@]1(C)C(=O)[C@H](O)C3=C(C)[C@@H](OC(=O)[C@H](OC(=O)c4ccc5ncccc5c4)[C@@H](NC(=O)OC(C)(C)C)c4ccccc4)C[C@@](O)([C@@H](OC(=O)c4ccccc4)[C@H]21)C3(C)C |  | 20 |  |  |  |
| 16.8 | 12.2 | 17.8 | 49.3 | 33.2 | 28.1 | CC(=O)O[C@@]12CO[C@@H]1C[C@H](O)[C@@]1(C)C(=O)[C@H](O)C3=C(C)[C@@H](OC(=O)[C@H](OC(=O)c4nccc5ccccc45)[C@@H](NC(=O)OC(C)(C)C)c4ccccc4)C[C@@](O)([C@@H](OC(=O)c4ccccc4)[C@H]21)C3(C)C |  |  |  |  |  |
| 12.8 | 43.9 | 25.6 | 32.9 | 39 | 33.4 | COc1cc(C(=O)O[C@@H](C(=O)O[C@H]2C[C@@]3(O)[C@@H](OC(=O)c4ccccc4)[C@@H]4[C@]5(OC(C)=O)CO[C@@H]5C[C@H](O)[C@@]4(C)C(=O)[C@H](O)C(=C2C)C3(C)C)[C@@H](NC(=O)OC(C)(C)C)c2ccccc2)nc2ccccc12 | 2 |  |  |  |  |
| 39.8 | 32.5 | 28.4 | 41.6 | 19.3 | 16 | CC(=O)O[C@@]12CO[C@@H]1C[C@H](O)[C@@]1(C)C(=O)[C@H](O)C3=C(C)[C@@H](OC(=O)[C@H](OC(=O)c4cc(-c5ccccc5)nc5ccccc45)[C@@H](NC(=O)OC(C)(C)C)c4ccccc4)C[C@@](O)([C@@H](OC(=O)c4ccccc4)[C@H]21)C3(C)C |  |  | 2 |  |  |
| 42 | 29.7 | 21.2 | 45.3 | 32.6 | 38.5 | CC(=O)O[C@@]12CO[C@@H]1C[C@H](O)[C@@]1(C)C(=O)[C@H](O)C3=C(C)[C@@H](OC(=O)[C@H](OC(=O)c4cn(C5CC5)c5cc(Cl)c(F)cc5c4=O)[C@@H](NC(=O)OC(C)(C)C)c4ccccc4)C[C@@](O)([C@@H](OC(=O)c4ccccc4)[C@H]21)C3(C)C |  |  |  |  |  |
| 37.3 | 29.8 | 24.1 | 45.7 | 19.9 | 27.1 | CC(=O)O[C@H]1C(=O)[C@@]2(C)[C@H]([C@H](OC(=O)c3ccccc3)[C@]3(O)C[C@H](OC(=O)[C@H](OC(=O)c4ccc5ccccc5n4)[C@@H](NC(=O)OC(C)(C)C)c4ccccc4)C(C)=C1C3(C)C)[C@]1(OC(C)=O)CO[C@@H]1C[C@@H]2O |  |  |  |  |  |
| 43.3 | 29 | 37.8 | 34.2 | 36.3 | 41 | CC(=O)O[C@H]1C(=O)[C@@]2(C)[C@H]([C@H](OC(=O)c3ccccc3)[C@]3(O)C[C@H](OC(=O)[C@H](OC(=O)c4cnc5ccccc5c4)[C@@H](NC(=O)OC(C)(C)C)c4ccccc4)C(C)=C1C3(C)C)[C@]1(OC(C)=O)CO[C@@H]1C[C@@H]2O |  |  |  |  |  |
| 29.8 | 35.1 | 35.7 | 16.3 | 18.5 | 28.4 | CC(=O)O[C@H]1C(=O)[C@@]2(C)[C@H]([C@H](OC(=O)c3ccccc3)[C@]3(O)C[C@H](OC(=O)[C@H](OC(=O)c4ccc5ncccc5c4)[C@@H](NC(=O)OC(C)(C)C)c4ccccc4)C(C)=C1C3(C)C)[C@]1(OC(C)=O)CO[C@@H]1C[C@@H]2O |  |  |  | 2 |  |
| 26.6 | 18.6 | 45.9 | 16.9 | 41.2 | 35.3 | CC(=O)O[C@H]1C(=O)[C@@]2(C)[C@H]([C@H](OC(=O)c3ccccc3)[C@]3(O)C[C@H](OC(=O)[C@H](OC(=O)c4nccc5ccccc45)[C@@H](NC(=O)OC(C)(C)C)c4ccccc4)C(C)=C1C3(C)C)[C@]1(OC(C)=O)CO[C@@H]1C[C@@H]2O |  |  |  | 2 |  |
| 47.6 | 21.3 | 18.2 | 30.1 | 34.9 | 32.3 | COc1cc(C(=O)O[C@@H](C(=O)O[C@H]2C[C@@]3(O)[C@@H](OC(=O)c4ccccc4)[C@@H]4[C@]5(OC(C)=O)CO[C@@H]5C[C@H](O)[C@@]4(C)C(=O)[C@H](OC(C)=O)C(=C2C)C3(C)C)[C@@H](NC(=O)OC(C)(C)C)c2ccccc2)nc2ccccc12 |  |  |  |  |  |
| 31.4 | 49.8 | 18.3 | 28.2 | 11.8 | 42.5 | CC(=O)O[C@H]1C(=O)[C@@]2(C)[C@H]([C@H](OC(=O)c3ccccc3)[C@]3(O)C[C@H](OC(=O)[C@H](OC(=O)c4cc(-c5ccccc5)nc5ccccc45)[C@@H](NC(=O)OC(C)(C)C)c4ccccc4)C(C)=C1C3(C)C)[C@]1(OC(C)=O)CO[C@@H]1C[C@@H]2O |  |  |  |  | 5 |
| 30.2 | 34.5 | 38.9 | 39.8 | 25.3 | 28.8 | CC(=O)O[C@H]1C(=O)[C@@]2(C)[C@H]([C@H](OC(=O)c3ccccc3)[C@]3(O)C[C@H](OC(=O)[C@H](OC(=O)c4cn(C5CC5)c5cc(Cl)c(F)cc5c4=O)[C@@H](NC(=O)OC(C)(C)C)c4ccccc4)C(C)=C1C3(C)C)[C@]1(OC(C)=O)CO[C@@H]1C[C@@H]2O |  |  |  |  |  |
| 38.5 | 126 | 180 | 33 | 50.1 | 35.2 | CC(=O)O[C@@]12CO[C@@H]1C[C@H](O)[C@@]1(C)C(=O)[C@H](O)C3=C(C)[C@@H](OC(=O)[C@H](O)[C@@H](NC(=O)OC(C)(C)C)c4ccccc4)C[C@@](O)([C@@H](OC(=O)c4ccccc4)[C@H]21)C3(C)C [DOCETAXEL] |  |  |  |  |  |
